Results from ChEMBL document CHEMBL4390651, “Indole based antimalarial compounds targeting the melatonin pathway: Their design, synthesis and biological evaluation” (Eur J Med Chem, 2019).
The source made the active and inactive calls. No cut-off for these calls is given here.

Assays:
[1] = test system: Plasmodium falciparum; assay: Antimalarial activity against synchronized ring stage of Plasmodium falciparum 3D7 infected in human erythrocytes assessed as inhibition of parasite growth at 10 uM incubated for 0 to 48 hrs by Giemsa staining-based microscopic analysis; format: functional
How it was run: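 3D7 was sorbitol-synchronized to ring stage at 1% parasitemia, cultured in human O+ erythrocytes (5% hematocrit, RPMI 1640/albumax, 37 °C, low-O2 gas), and exposed for 48 h, with DMSO as control. Giemsa smears at 0, 12, 24, 36 and 48 h gave parasitemia and stage morphology. Mean ± SD of three independent experiments.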

[2] = test system: Plasmodium falciparum; assay: Antimalarial activity against ring stage of Plasmodium falciparum 3D7 infected in human erythrocytes assessed as parasite survival level at 10 uM measured immediately at 0 hrs by Giemsa staining-based microscopic analysis (reference value: 96.4 +/- 5.09%); format: functional; details: 3D7, 0 h
[3] = test system: Plasmodium falciparum; assay: Antimalarial activity against trophozoite stage of Plasmodium falciparum 3D7 infected in human erythrocytes assessed as parasite survival level at 10 uM measured immediately at 0 hrs by Giemsa staining-based microscopic analysis (reference value: 3.55 +/- 5.02%); format: functional; details: 3D7, 0 h
[4] = test system: Plasmodium falciparum; assay: Antimalarial activity against schizont stage of Plasmodium falciparum 3D7 infected in human erythrocytes assessed as parasite survival level at 10 uM measured immediately at 0 hrs by Giemsa staining-based microscopic analysis (reference value: 0%); format: functional; details: 3D7, 0 h
[5] = test system: Plasmodium falciparum; assay: Antimalarial activity against ring stage of Plasmodium falciparum 3D7 infected in human erythrocytes assessed as parasite survival level at 10 uM incubated for 48 hrs by Giemsa staining-based microscopic analysis (reference value: 51.3 +/- 1.83%); format: functional; details: 3D7, 48 h
[6] = test system: Plasmodium falciparum; assay: Antimalarial activity against trophozoite stage of Plasmodium falciparum 3D7 infected in human erythrocytes assessed as parasite survival level at 10 uM incubated for 48 hrs by Giemsa staining-based microscopic analysis (reference value: 43.65 +/- 5.16%); format: functional; details: 3D7, 48 h
[7] = test system: Plasmodium falciparum; assay: Antimalarial activity against schizont stage of Plasmodium falciparum 3D7 infected in human erythrocytes assessed as parasite survival level at 10 uM incubated for 48 hrs by Giemsa staining-based microscopic analysis (reference value: 5 +/- 7.07%); format: functional; details: 3D7, 48 h
[8] = test system: Plasmodium falciparum; assay: Antimalarial activity against synchronized ring stage of Plasmodium falciparum 3D7 infected in human erythrocytes assessed as inhibition of parasite growth incubated for 48 hrs by Giemsa staining-based microscopic analysis; format: functional, organism-based; details: 3D7, 48 h
How it was run: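 Sorbitol-synchronized ring-stage 3D7 in human O+ erythrocytes was exposed to four concentrations (1, 5, 10 and 20) for 48 h. Parasitemia was counted on Giemsa smears and IC50 taken from the dose-response curve. Mean ± SD of three independent experiments.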

[9] = test system: Plasmodium falciparum; assay: Antimalarial activity against chloroquine resistant Plasmodium falciparum RKL9 infected in human erythrocytes assessed as reduction in parasitemia incubated for 0 to 48 hrs by Giemsa staining-based microscopic analysis; format: functional, organism-based
How it was run: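 Sorbitol-synchronized ring-stage culture at 1% parasitemia, 5% hematocrit in human O+ erythrocytes (RPMI 1640, 0.5% albumax, hypoxanthine, gentamicin; 37 °C, 5% CO2/5% O2/90% N2). Compounds at […] for 48 h. Parasitemia counted on Giemsa-stained smears at 0 and 48 h. DMSO control. Mean of three independent experiments ±SD.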

[10] = Stability of the compound in 0.01 N HCL at pH 2.0 assessed as compound remaining at 1 mg/ml incubated for 0 to 24 hrs by HPLC analysis relative to control; format: physicochemical
How it was run: (§1)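 Compound stock in acetonitrile was added to 1.0 mL of fresh 0.01 N HCl (pH 2.0) or phosphate buffer (pH 7.4), held at 37 °C, and the amount remaining was measured by HPLC at intervals from 0 to 24 h.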

[11] = Stability of the compound in phosphate buffer at pH 7.4 assessed as compound remaining at 1 mg/ml incubated for 0 to 24 hrs by HPLC analysis relative to control; format: physicochemical; details: phosphate buffer, read-out: Stability; how it was run: as §1
[12] = test system: Plasmodium falciparum; assay: Antimalarial activity against Plasmodium falciparum 3D7 infected in human erythrocytes assessed as reduction in [3H]hypoxanthine incorporation pretreated for 24 hrs followed by [3H]hypoxanthine addition and measured after 48 hrs by scintillation counting method
[13] = test system: Plasmodium falciparum; assay: Antimalarial activity against Plasmodium falciparum 3D7 ring stage synchronized forms infected in human erythrocytes assessed as inhibition of parasite proliferation at 5 uM incubated for 48 hrs by Giemsa-staining method; format: functional; details: 3D7, 48 h
How it was run: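 P. falciparum 3D7 grown in human O+ erythrocytes at 5% hematocrit in RPMI 1640 with NaHCO3, albumax, gentamicin and hypoxanthine, at 37 °C under 90% N2/5% CO2/5% O2. Single-concentration screen read as % inhibition of parasite proliferation. Mean of three experiments, each in triplicate.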

[14] = test system: Plasmodium falciparum; assay: Antimalarial activity against mixed stage of Plasmodium falciparum infected in human erythrocytes assessed as protection against melatonin-induced parasite synchronization by measuring parasitemia at 1 uM measured immediately at 0 hrs by Giemsa staining-based microscopic analysis (reference value: 1.05 +/- 0.07%); format: functional
[15] = test system: Plasmodium falciparum; assay: Antimalarial activity against mixed stage of Plasmodium falciparum infected in human erythrocytes assessed as protection against melatonin-induced parasite synchronization by measuring parasitemia at 5 uM measured immediately at 0 hrs by Giemsa staining-based microscopic analysis (reference value: 1.05 +/- 0.07%); format: functional
[16] = test system: Plasmodium falciparum; assay: Antimalarial activity against mixed stage of Plasmodium falciparum infected in human erythrocytes assessed as protection against melatonin-induced parasite synchronization by measuring parasitemia at 1 uM incubated for 48 hrs by Giemsa staining-based microscopic analysis (reference value: 4.76 +/- 0.61%); format: functional
[17] = test system: Plasmodium falciparum; assay: Antimalarial activity against mixed stage of Plasmodium falciparum infected in human erythrocytes assessed as protection against melatonin-induced parasite synchronization by measuring parasitemia at 5 uM incubated for 48 hrs by Giemsa staining-based microscopic analysis (reference value: 4.76 +/- 0.61%); format: functional
[18] = test system: Plasmodium falciparum; assay: Antimalarial activity against ring stage of Plasmodium falciparum infected in human erythrocytes assessed as protection against melatonin-induced parasite synchronization by measuring parasitemia 1 uM measured immediately by Giemsa staining-based microscopic analysis (reference value: 23.90 +/- 0.84%); format: functional
[19] = test system: Plasmodium falciparum; assay: Antimalarial activity against troph stage of Plasmodium falciparum infected in human erythrocytes assessed as protection against melatonin-induced parasite synchronization by measuring parasitemia 1 uM measured immediately by Giemsa staining-based microscopic analysis (reference value: 52.50 +/- 0.70%); format: functional
[20] = test system: Plasmodium falciparum; assay: Antimalarial activity against schizont stage of Plasmodium falciparum infected in human erythrocytes assessed as protection against melatonin-induced parasite synchronization by measuring parasitemia 1 uM measured immediately by Giemsa staining-based microscopic analysis (reference value: 23.25 +/- 0.35%); format: functional
[21] = test system: Plasmodium falciparum; assay: Antimalarial activity against ring stage of Plasmodium falciparum infected in human erythrocytes assessed as protection against melatonin-induced parasite synchronization by measuring parasitemia 5 uM measured immediately by Giemsa staining-based microscopic analysis (reference value: 23.90 +/- 0.84%); format: functional
[22] = test system: Plasmodium falciparum; assay: Antimalarial activity against troph stage of Plasmodium falciparum infected in human erythrocytes assessed as protection against melatonin-induced parasite synchronization by measuring parasitemia 5 uM measured immediately by Giemsa staining-based microscopic analysis (reference value: 52.50 +/- 0.70%); format: functional
[23] = test system: Plasmodium falciparum; assay: Antimalarial activity against schizont stage of Plasmodium falciparum infected in human erythrocytes assessed as protection against melatonin-induced parasite synchronization by measuring parasitemia 5 uM measured immediately by Giemsa staining-based microscopic analysis (reference value: 23.25 +/- 0.35%); format: functional
[24] = test system: Plasmodium falciparum; assay: Antimalarial activity against ring stage of Plasmodium falciparum infected in human erythrocytes assessed as protection against melatonin-induced parasite synchronization by measuring parasitemia 1 uM incubated for 48 hrs by Giemsa staining-based microscopic analysis (reference value: 11.80 +/- 9.19%); format: functional
[25] = test system: Plasmodium falciparum; assay: Antimalarial activity against troph stage of Plasmodium falciparum infected in human erythrocytes assessed as protection against melatonin-induced parasite synchronization by measuring parasitemia 1 uM incubated for 48 hrs by Giemsa staining-based microscopic analysis (reference value: 88.20 +/- 9.19%); format: functional
[26] = test system: Plasmodium falciparum; assay: Antimalarial activity against schizont stage of Plasmodium falciparum infected in human erythrocytes assessed as protection against melatonin-induced parasite synchronization by measuring parasitemia 1 uM incubated for 48 hrs by Giemsa staining-based microscopic analysis (reference value: 0%); format: functional
[27] = test system: Plasmodium falciparum; assay: Antimalarial activity against ring stage of Plasmodium falciparum infected in human erythrocytes assessed as protection against melatonin-induced parasite synchronization by measuring parasitemia 5 uM incubated for 48 hrs by Giemsa staining-based microscopic analysis (reference value: 11.80 +/- 9.19%); format: functional
[28] = test system: Plasmodium falciparum; assay: Antimalarial activity against troph stage of Plasmodium falciparum infected in human erythrocytes assessed as protection against melatonin-induced parasite synchronization by measuring parasitemia 5 uM incubated for 48 hrs by Giemsa staining-based microscopic analysis (reference value: 88.20 +/- 9.19%); format: functional
[29] = test system: Plasmodium falciparum; assay: Antimalarial activity against schizont stage of Plasmodium falciparum infected in human erythrocytes assessed as protection against melatonin-induced parasite synchronization by measuring parasitemia 5 uM incubated for 48 hrs by Giemsa staining-based microscopic analysis (reference value: 0%); format: functional
[30] = target: Melatonin receptor type 1A (Homo sapiens) (UniProt P48039); assay: Inhibition of human MTNR1 receptor at 500 nM using TMB as substrate preincubated for 1 hr followed by substrate addition by ELISA relative to control
How it was run: (§2)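 ELISA kit format: compounds incubated 1 h with MTNR1 receptor (5 ng/mL), melatonin as control. TMB substrate, stop solution, OD read at 450 nm; expressed as % inhibition.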

[31] = target: Melatonin receptor type 1A (Homo sapiens) (UniProt P48039); assay: Inhibition of human MTNR1 receptor at 5 uM using TMB as substrate preincubated for 1 hr followed by substrate addition by ELISA relative to control; how it was run: as §2

Melatonin receptor type 1A (Homo sapiens), sequence (P48039 whole entry): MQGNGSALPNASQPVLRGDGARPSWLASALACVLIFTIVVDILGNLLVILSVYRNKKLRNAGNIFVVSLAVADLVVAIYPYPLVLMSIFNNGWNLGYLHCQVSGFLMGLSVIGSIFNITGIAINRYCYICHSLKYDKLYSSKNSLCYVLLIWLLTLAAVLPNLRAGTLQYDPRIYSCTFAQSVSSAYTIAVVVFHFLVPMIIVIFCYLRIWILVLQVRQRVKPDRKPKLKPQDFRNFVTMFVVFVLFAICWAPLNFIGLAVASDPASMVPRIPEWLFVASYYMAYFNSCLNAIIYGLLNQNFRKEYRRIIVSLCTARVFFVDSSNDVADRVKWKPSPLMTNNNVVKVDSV

| Compound | growth inhibition (GI) [1] | survival at 10 µM [2] [%] | survival at 10 µM [3] [%] | survival at 10 µM [4] [%] | survival at 10 µM [5] [%] | survival at 10 µM [6] [%] | survival at 10 µM [7] [%] | IC50 [8] [nM] | inhibition [9] | remaining at 1 mg/ml [11] [%] | IC50 [12] [nM] | also measured |
| --- | --- | --- | --- | --- | --- | --- | --- | --- | --- | --- | --- | --- |
| C/N=C(\c1[nH]c2ccccc2c1CCNC(=O)OC)c1c(F)cccc1F | Active | 93 | 3 | 2.82 | 61.2 | 27.5 | 11.2 | 730 | Dose dependent effect | 95 |  | remaining at 1 mg/ml ([10]; 0.01 N HCl, read-out: Stability): 90% |
| CNCCc1c(/C=C/[C@@]2(C)C[C@H](C=C(C)C)c3c(CCNC)c4ccccc4n32)[nH]c2ccccc12 |  |  |  |  |  |  |  |  |  |  | 150 to 1420 |  |
| C/N=C(/c1ccc(Cl)cc1)c1[nH]c2ccccc2c1CCNC(=O)OC |  |  |  |  |  |  |  |  |  |  |  | inhibition at 5 µM [13]: 32% |
| CC(C)=C[C@H]1C[C@@](C)(/C=C/c2[nH]c3ccccc3c2CCN(C)C)n2c1c(CCN(C)C)c1ccccc12 |  |  |  |  |  |  |  |  |  |  | 150 to 1420 |  |
| C/N=C(/c1cc(C(F)(F)F)cc(C(F)(F)F)c1)c1[nH]c2ccc(OC)cc2c1CCNC(=O)OC | Active | 95 | 5 | 0 | 4.95 | 95 | 0 | 740 | Dose dependent effect | 60 |  | Activity [14]: 1.15%; Activity [15]: 1.1%; Activity [16]: 2.8%; Activity [17]: 1.65%; Activity [18]: 24.2%; Activity [19]: 53.8%; Activity [20]: 22.95%; Activity [21]: 24.1%; Activity [22]: 53.25%; Activity [23]: 21.85%; Activity [24]: 18%; Activity [25]: 79.1%; Activity [26]: 2.9%; Activity [27]: 27.25%; Activity [28]: 70.9%; Activity [29]: 1.85%; inhibition [30]: 75%; inhibition [31]: 85%; Stability ([10]; buffer): Unstable |
